From ChEMBL document CHEMBL1141577, “Thiophene containing triarylmethanes as antitubercular agents” (2008)
Converted amounts (≈) assume the structure as drawn.

System: Mycobacterium tuberculosis
Experiment: Antitubercular activity against Mycobacterium tuberculosis H37Rv by agar dilution method
Format: functional
Summary of the method: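 Twofold serial dilutions of compound incorporated into Middlebrook 7H11 agar with OADC supplement, in duplicate wells, at final 12.5, 6.25, 3.125 and 1.56 µg/mL. A known CFU of H37Rv culture was spread on the agar surface, and plates were incubated at 37 °C in 5% CO2. MIC was taken as the lowest concentration giving complete inhibition of colonies.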

Structure (SMILES)	MIC [µg/mL]
CCN(CC)CCOc1ccc(C(c2ccc(Cl)cc2)c2cccs2)cc1 (configuration not stated)	3.12 (≈ 7.8 µM)
COc1ccc(C(c2cccs2)c2ccccc2OCCN(C)C)cc1 (configuration not stated)	> 12.5
Clc1ccc(C(c2ccc(OCCN3CCOCC3)cc2)c2cccs2)cc1 (configuration not stated)	12.5 (≈ 30.2 µM)
COc1ccc(C(c2ccc(OCCN3CCCCCC3)cc2)c2cccs2)cc1 (configuration not stated)	12.5 (≈ 29.6 µM)
CO[C@H]1/C=C/O[C@@]2(C)Oc3c(C)c(O)c4c(O)c(c(/C=N/N5CCN(C)CC5)c(O)c4c3C2=O)NC(=O)/C(C)=C\C=C\[C@H](C)[C@H](O)[C@@H](C)[C@@H](O)[C@@H](C)[C@H](OC(C)=O)[C@@H]1C [RIFAMPIN]	0.1 (≈ 0.122 µM)
CSc1ccc(C(c2ccc(OCCN3CCCCCC3)cc2)c2cccs2)cc1 (configuration not stated)	3.12 (≈ 7.13 µM)
CCN(CC)CCCNCC(O)COc1ccc(C(c2ccc(OC)cc2)c2cccs2)cc1 (configuration not stated)	> 12.5
COc1cccc(C(c2ccc(O)cc2)c2cccs2)c1 (configuration not stated)	> 12.5
CSc1ccc(C(c2ccc(OCCN3CCOCC3)cc2)c2cccs2)cc1 (configuration not stated)	> 12.5
COc1ccc(C(c2ccc(OCC(O)CN3CCCC3)cc2)c2cccs2)cc1 (configuration not stated)	> 12.5
CCN(CC)CCOc1ccc(C(c2ccc(SC)cc2)c2cccs2)cc1 (configuration not stated)	3.12 (≈ 7.58 µM)
COc1ccc(C(c2cccs2)c2ccccc2OCCN2CCCCC2)cc1 (configuration not stated)	> 12.5
CCN(CC)CCOc1ccc(C(c2ccc(OC)cc2)c2cccs2)cc1 (configuration not stated)	6.25 (≈ 15.8 µM)
COc1ccc(C(c2ccc(OCCN(C)C)cc2)c2cccs2)cc1 (configuration not stated)	12.5 (≈ 34 µM)
COc1ccc(C(c2ccc(O)cc2)c2cccs2)cc1 (configuration not stated)	3.12 (≈ 10.5 µM)
Oc1ccc(C(c2ccc(Cl)cc2)c2cccs2)cc1 (configuration not stated)	> 12.5
COc1ccc(C(c2ccc(OCCN3CCOCC3)cc2)c2cccs2)cc1 (configuration not stated)	> 12.5
COc1ccc(C(c2ccc(OCC(O)CNC3CCCCC3)cc2)c2cccs2)cc1 (configuration not stated)	12.5 (≈ 27.7 µM)
CN(C)CCOc1ccc(C(c2ccc(Cl)cc2)c2cccs2)cc1 (configuration not stated)	6.25 (≈ 16.8 µM)

Structure (SMILES)	MIC [µg/mL]
COc1ccc(C(c2ccc(OCC(O)CN3CCN(C)CC3)cc2)c2cccs2)cc1 (configuration not stated)	> 12.5
CCN(CC)CCOc1ccccc1C(c1ccc(OC)cc1)c1cccs1 (configuration not stated)	> 12.5
COc1ccc(C(c2ccc(OCC(O)CN3CCN(c4ccccn4)CC3)cc2)c2cccs2)cc1 (configuration not stated)	> 12.5
NNC(=O)c1ccncc1 [ISONIAZID]	0.05 (≈ 0.365 µM)
COc1ccc(C(c2ccc(OCC(O)CNCCCn3ccnc3)cc2)c2cccs2)cc1 (configuration not stated)	> 12.5
COc1ccc(C(c2ccc(OCC(O)CN3CCCCC3)cc2)c2cccs2)cc1 (configuration not stated)	12.5 (≈ 28.6 µM)
CCN(CC)CCOc1ccc(C(c2cccc(OC)c2)c2cccs2)cc1 (configuration not stated)	3.12 (≈ 7.89 µM)
COc1ccc(C(c2cccs2)c2ccccc2OCCN2CCCCCC2)cc1 (configuration not stated)	> 12.5
COc1cccc(C(c2ccc(OCCN3CCOCC3)cc2)c2cccs2)c1 (configuration not stated)	12.5 (≈ 30.5 µM)
COc1ccc(C(c2ccc(OCC(O)CN3CCN(Cc4ccccc4)CC3)cc2)c2cccs2)cc1 (configuration not stated)	> 12.5
COc1ccc(C(c2cccs2)c2ccccc2OCCN2CCCC2)cc1 (configuration not stated)	> 12.5
COc1ccc(C(c2ccc(OCC(O)CN3CCSCC3)cc2)c2cccs2)cc1 (configuration not stated)	> 12.5
COc1ccc(C(c2ccc(OCC(O)CNCCc3ccc(OC)c(OC)c3)cc2)c2cccs2)cc1 (configuration not stated)	> 12.5
COc1ccc(C(c2ccc(OCC(O)CNCCCN3CCOCC3)cc2)c2cccs2)cc1 (configuration not stated)	> 12.5
COc1cccc(C(c2ccc(OCCN3CCCCCC3)cc2)c2cccs2)c1 (configuration not stated)	3.12 (≈ 7.4 µM)
COc1cccc(C(c2ccc(OCCN(C)C)cc2)c2cccs2)c1 (configuration not stated)	12.5 (≈ 34 µM)
CSc1ccc(C(c2ccc(O)cc2)c2cccs2)cc1 (configuration not stated)	> 12.5
CSc1ccc(C(c2ccc(OCCN(C)C)cc2)c2cccs2)cc1 (configuration not stated)	> 12.5
